For 9 molecules, Rate (pmol/30 min/mg protein) and Rate results are on record in ChEMBL document CHEMBL1121496, “Metabolism of 6-substituted benzo[a]pyrene derivatives: O-dealkylation and regiospecificity in aromatic hydroxylation” (J Med Chem, 1980).

Holding throughout (assay type): functional
The species entered for assay [1] is Rattus norvegicus. Kind of assay: Rate of O-Dealkylation by liver microsomes in rats induced with 3-MC; Rates are expressed as pmol of product per 30 min per mg of protein. Summed up: (§1)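 Male Wistar MRC rats (7–8 weeks old) received 3-MC 40 mg/kg ip in olive oil twice daily for 3 days and were fasted for the final 24 h. Liver microsomes were incubated at 0.5 mg protein/mL with substrate (BP in acetone, others in Me₂SO) for 30 min. Phenolic metabolites were read by fluorescence in base against synthetic phenol standards. Each rat was run in duplicate against a heat- or acetone-inactivated blank, and results are reported as mean ± SE.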

The species entered for assay [2] is Rattus norvegicus. Kind of assay: Rate of O-Dealkylation by lung microsomes in rats induced with 3-MC; Rates are expressed as pmol of product per 30 min per mg of protein. Summed up:
(§2)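 For lung microsomes from 3-MC-induced rats, the dose was 40 mg/kg ip in olive oil, given twice daily for 3 days, followed by a 24 h fast. Incubation used 1.0 mg microsomal protein/mL, with BP added in acetone and derivatives in Me₂SO. Base-extractable phenols were measured by fluorescence and quantitated with synthetic hydroxy-BP standards. Duplicates were corrected against inactivated-microsome blanks, and results are given as mean ± SE across individual rats.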

The species named for assay [3] is Rattus norvegicus. Kind of assay: Rate of O-Dealkylation by lung microsomes in rats induced with PB; Rates are expressed as pmol of product per 30 min per mg of protein. Summed up: (§3)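 Rats were pretreated with phenobarbital, 40 mg/kg ip in saline, twice daily for 3 days, and fasted the last 24 h. Lung microsomes were incubated at 1.0 mg protein/mL with substrate in acetone (BP) or Me₂SO. Product formed over 30 min was measured as fluorescence of phenolic metabolites in basic solution against synthetic phenol standards. Determinations were made in duplicate versus a heat-inactivated blank, and results are reported as mean ± SE.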

The species entered for assay [4] is Rattus norvegicus. Kind of assay: Rate of O-Dealkylation by liver microsomes in rats induced with PB; Rates are expressed as pmol of product per 30 min per mg of protein. Summed up:
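Phenobarbital-induced rats: male Wistar MRC, 7–8 weeks, 40 mg/kg ip in saline twice daily for 3 days, fasted 24 h. Liver microsomes were used at 0.5 mg protein/mL. BP ethers were added in Me2SO, and phenolic products were measured by fluorescence of basic solutions against phenol standards. p-Nitroanisole O-demethylase was assayed by a modified Netter–Seidel method. Runs were in duplicate versus heat-inactivated blank; mean ± SE across rats.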

Assay [5] is filed under the species Rattus norvegicus. Kind of assay: Rate of hydroxylation by liver microsomes in rats induced with PB; Rates are expressed as pmol of product per 30 min per mg of protein. Summed up:
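Liver microsomes (two livers pooled) from 7- or 8-week-old male Wistar MRC rats given phenobarbital 40 mg/kg ip in saline twice daily for 3 days, fasted final 24 h. Incubation at 0.5 mg protein/mL, with BP (80 nmol) in acetone or other substrates in Me2SO. Phenolic metabolites were read by fluorescence in base, quantitated against synthetic 3- or 1-phenol standards, in duplicate versus heat-inactivated blank; mean ± SE across rats.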
(Microsomes from liver hold many membrane-bound enzymes, among them those of drug oxidation.)

For assay [6], the species on record is Rattus norvegicus. Kind of assay: Rate of hydroxylation by liver microsomes in rats induced with 3-MC; Rates are expressed as pmol of product per 30 min per mg of protein. Summed up: as §1
For assay [7], the species on record is Rattus norvegicus. Kind of assay: Rate of 3-hydroxylation by lung microsomes in rats induced with 3-MC; Rates are expressed as pmol of product per 30 min per mg of protein. In outline: (§4)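 Microsomes from lungs (two rats pooled) of 7- or 8-week-old male Wistar MRC rats dosed ip twice daily for 3 days with 3-MC 40 mg/kg in olive oil or phenobarbital 40 mg/kg in saline, then fasted 24 h. Incubation at 1.0 mg protein/mL. BP was added in acetone, other substrates in Me2SO. Base-extracted phenols were read by fluorescence against synthetic phenol standards, in duplicate versus heat-inactivated blank; mean ± SE across rats.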

Assay [8] is filed under the species Rattus norvegicus. Kind of assay: Rate of 3-hydroxylation by lung microsomes in rats induced with PB; Rates are expressed as pmol of product per 30 min per mg of protein. In outline:
as §4

The species entered for assay [9] is Rattus norvegicus. Kind of assay: Rate of hydroxylation by lung microsomes in rats induced with 3-MC; Rates are expressed as pmol of product per 30 min per mg of protein. Summed up:
as §2

Assay [10] is filed under the species Rattus norvegicus. Kind of assay: Rate of hydroxylation by lung microsomes in rats induced with PB; Rates are expressed as pmol of product per 30 min per mg of protein. Summed up: as §3

Turning to `CCOc1ccc2ccc3c(OCC)c4ccccc4c4ccc1c2c34`, the Rate (pmol/30 min/mg protein) in the assay filed under Rattus norvegicus [1] was determined as 3360; in the assay listed under Rattus norvegicus [2], 156; in the assay filed under Rattus norvegicus [3], 48; in the assay filed under Rattus norvegicus [4] it was 2850.

For `c1ccc2c(c1)cc1ccc3cccc4ccc2c1c34`, the Rate (pmol/30 min/mg protein) was found to be 1160 in the assay listed under Rattus norvegicus [5] and 5810 in the assay filed under Rattus norvegicus [6]. In addition, the figures for the Rate in the assay listed under Rattus norvegicus [7] and in the assay filed under Rattus norvegicus [8] were 618 pM and 49 pM, respectively.

Regarding `OCc1c2ccccc2c2ccc3cccc4ccc1c2c43`, the Rate (pmol/30 min/mg protein) in the assay listed under Rattus norvegicus [9] is 182; in the assay listed under Rattus norvegicus [6], 1510.

As for `COc1c2ccccc2c2ccc3cccc4ccc1c2c43`, the Rate (pmol/30 min/mg protein) in the assay listed under Rattus norvegicus [9] was 576; in the assay filed under Rattus norvegicus [5], 1980; in the assay filed under Rattus norvegicus [6] it was 9010; in the assay filed under Rattus norvegicus [10], 69.

As for `COc1ccc([N+](=O)[O-])cc1`, the results for the Rate (pmol/30 min/mg protein) in the assay filed under Rattus norvegicus [1] and in the assay filed under Rattus norvegicus [4] were 229000 and 103000, respectively.

Turning to `COCc1c2ccccc2c2ccc3cccc4ccc1c2c43`, the results for the Rate (pmol/30 min/mg protein) in the assay filed under Rattus norvegicus [9] and in the assay listed under Rattus norvegicus [6] were 654 and 7040, respectively.

Take `CCCOc1ccc2ccc3c(OCCC)c4ccccc4c4ccc1c2c34`: the Rate (pmol/30 min/mg protein) in the assay listed under Rattus norvegicus [1] is 818.

Molecule `COc1ccc2ccc3c(OC)c4ccccc4c4ccc1c2c34` yielded a Rate (pmol/30 min/mg protein) in the assay filed under Rattus norvegicus [6] of 5700.

As for `COc1ccc2ccc3c4ccccc4c(OC)c4ccc1c2c43`, the Rate (pmol/30 min/mg protein) in the assay filed under Rattus norvegicus [1] was determined as 1250.
